# Source: PubChem BioAssay
# Sampled rows, rich in hits. Any-hit rate of the full collection: about 3.1%.
# KCNQ1 pot: potentiators or activators of human KCNQ1 potassium channel | AID 2648 | CHO-K1 KCNQ1, thallium flux FluxOR fluorescence; active compounds read high | B-score at 10 µM | P51787 | 0.35% of 310,000 active;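 active = fluorescence ratio B-score, a plate-corrected score, at least three library SD, with initial intensity B-score within 5 SD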
#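 System: Stable KCNQ1 CHO-K1 line | Incubation: 90 min dye loading and 20 min compound exposure, both at room temperature | Measure: Ratio B score | Medium: Assay buffer for compound exposure, DMSO matched across wells | Compound dosing: Single-concentration screen | Probe or stimulus: K+/Tl+ depolarizing stimulus | Measured by: Kinetic FluxOR fluorescence, 10 s baseline plus 110 s post-stimulus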
# KCNK9 block: human KCNK9 channel inhibition. HEK293 KCNK9, FluxOR thallium flux fluorescence; active compounds read low. B-score at 10 µM. Q9NPC2. 1.2% of 310,000 active;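 active = ratio B-score over 3 SD below the library mean, with starting fluorescence within 5 SD of its mean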;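 note: negative B-score means less thallium flux so channel inhibition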
# KCNK3 inh: human KCNK3 channel inhibition, primary screen; AID 602410; O14649; 0.84% of 340,000 active; B-score at 10 µM; CHO-KCNK3 thallium flux, FluxOR fluorescence; active compounds read low;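 active = B-score under library mean minus 4 SD, starting fluorescence ratio at most library mean plus 5 SD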;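 note: more negative B-score means stronger inhibition of thallium flux through KCNK3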
# KCNQ1 block: blocks the human KCNQ1 potassium channel | P51787 | CHO-K1 KCNQ1, FluxOR thallium flux fluorescence; active compounds read high | B-score at 10 µM | 1.3% of 310,000 active | AID 2642;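 active = compounds whose thallium flux B-score, printed positive for inhibition, exceeds three library SD while starting fluorescence stays within three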;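 note: channel opened by potassium depolarization with thallium stimulus after 20 min compound exposure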
# hERG protect: hERG (human) protection from proarrhythmic block | CHO-hERG, FluxOR thallium flux, dofetilide IC70 present | activation (rescue from dofetilide block), less the hit threshold, % at 10 µM | 0.51% of 310,000 active;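 active = activation above the mean of controls blocked by dofetilide plus 5 SD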;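 note: thallium influx through hERG after potassium depolarization seen as dye fluorescence rise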
# * = called active by the depositor; i = inactive; nt = not tested or not shown.
SMILES,KCNQ1 pot,KCNK9 block,KCNK3 inh,KCNQ1 block,hERG protect
COc1cc(CNC2CCCCCC2)cc(OC)c1,i,i,i,i,0
CN(C)c1ccc(N=Nc2ccccc2C(=O)OCC(=O)Nc2ccccc2C(F)(F)F)cc1,i,i,i,6*,-12
COC(=O)C1=NN(C(=O)c2ccc(C)cc2)C(O)(c2ccc(Cl)cc2)C1 (stereo unspecified),37*,i,nt,i,50*
COc1cccc(C(=O)Nc2ccccc2)c1,i,i,i,i,5.4*
O=C(CCC(=O)N1CCOCC1)NCCc1ccccc1,nt,nt,i,nt,nt
CC1(C)C(=O)CC[C@]2(C)C3C(=O)C=C4[C@H]5C[C@@](C)(C(=O)O)CC[C@]5(C)CC[C@]4(C)[C@]3(C)CC[C@@H]12 (stereo partly specified),i,i,i,i,-10
CC1=C(C(=O)Nc2ccccc2C(=O)NC2CCCCC2)SCCO1,i,i,i,i,-4
CCn1c(SCC(=O)Nc2nc3ccc(C)cc3s2)nc2c(c1=O)SC(C)C2 (stereo unspecified),i,i,-11*,i,-9
O=C(NCc1ccccc1)c1sc(=S)n2c1[nH]c(=O)c1ccccc12,i,i,i,7*,-16
Cc1onc(-c2ccccc2Cl)c1C(=O)Nc1nnc(-c2cccc([N+](=O)[O-])c2)s1,i,i,i,11*,-17
CC(C)(C)NC(=O)CSc1nnc(-c2ccco2)n1Cc1ccco1,i,i,i,i,4.9*
COc1ccc(C(=O)OCC(=O)c2c[nH]c3ccccc23)c(OC)c1,nt,nt,i,nt,nt
CC(=O)c1ccc(NC(=S)Nc2ccn(Cc3ccc(Br)cc3)n2)cc1,i,i,i,i,4
CNC(=S)n1cnc(N)n1,i,i,i,i,-9
CCn1cc(CN2CCc3c([nH]c4ccccc34)C2c2cccc(OC)c2)c(C)n1 (stereo unspecified),i,i,i,i,-10
Cc1ccc(CNS(=O)(=O)c2ccccc2[N+](=O)[O-])cc1,i,i,i,i,-12
C=C(C)Cn1cnc2cc(C)c(C)cc21,i,i,i,i,8.6*
COc1ccc2nc(N3CCCCC3)c(/C=C3\SC(=S)NC3=O)cc2c1,i,i,i,i,7.4*
CCCOc1ccc(/C=C/C(=O)Nc2ccc([N+](=O)[O-])cc2)cc1,i,i,i,7*,-16
O=C(O)c1cccc2cccc(-c3c4ccc(=O)c(O)c-4oc4c(O)c(O)ccc34)c12,nt,nt,i,nt,nt
O=C(COC(=O)c1ccc(Sc2ccccc2)c([N+](=O)[O-])c1)NC1CCCc2ccccc21 (stereo unspecified),i,i,i,i,-12
N#CCSc1nnc(COc2cccc3ccccc23)n1-c1cccc(Cl)c1,i,i,i,i,40*
CC1CCN(S(=O)(=O)c2ccc(C(=O)N3CCN(c4ccccc4F)CC3)cc2)CC1,i,i,i,i,-3
COc1ccc(C(=O)Nn2cnc3ccccc3c2=O)c(OC)c1,i,i,i,i,-14
Cc1cc(C)nc(CCNC(=O)c2cc(COc3ccc(F)cc3F)on2)n1,i,i,i,i,-11
SMILES,KCNQ1 pot,KCNK9 block,KCNK3 inh,KCNQ1 block,hERG protect
Cc1cc(C=C2C(=O)c3ccccc3C2=O)c(C)n1-c1ccc(Cl)cc1,i,-7*,i,i,-9
O=C1c2cccc3cccc(c23)C(=O)C1(O)O,i,i,i,i,8.0*
Cc1cnc(N=Nc2ccccc2)[nH]1,nt,nt,i,nt,nt
C=CCn1c(SC(C)C(=O)c2c(N)n(C)c(=O)n(C)c2=O)nnc1-c1ccoc1C (stereo unspecified),nt,nt,i,nt,nt
Cc1ccc(C(C)NC(=O)c2ccncc2)cc1C (stereo unspecified),i,i,i,i,-11
COc1ccc2cc(C(=O)NCc3ccccc3)c(=Nc3ccc(C(=O)O)cc3)oc2c1,i,i,i,i,6.8*
O=S(=O)(Nc1ccc(O)c2ccccc12)c1ccc(Br)cc1,i,i,nt,i,30*
CC(NC(=O)c1ccncc1)C(C)(C)C (stereo unspecified),41*,i,i,i,3
CCC1C(=O)CC(c2ccco2)NC1c1ccco1 (stereo unspecified),i,i,i,i,-5
